Test results reported in publication PMC12580983 (RSC Advances, 2025).
Values after ≈ are worked out from the molar mass of the structure shown.

Tests used:
A549 cells = test: MTT cell viability assay, A549; assay type: cell-based, Human; conditions: IC50 Vero cells / IC50 A549 cells
P. falciparum (Pf3D7) [1] = test: Parasitemia and suppression of Pf3D7 culture after 72 h of treatment; assay type: cell-based, Plasmodium falciparum; conditions: for percentage suppression of parasitemia: concentration not given
P. falciparum (Pf3D7) [2] = test: SYBR green I fluorescence antiplasmodial assay; assay type: cell-based, Plasmodium falciparum; conditions: for selectivity index (SI) towards Pf3D7: antimalarial selectivity, way of calculation not stated
How it was run: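 Chloroquine-sensitive P. falciparum 3D7 was grown in O+ human erythrocytes (4% haematocrit) in RPMI 1640 with 25 mM HEPES and 0.5% Albumax I, at 37 °C under 5% O2/5% CO2/90% N2. Sorbitol-synchronised rings (2% haematocrit, 1% parasitaemia) got increasing concentrations in water. SYBR Green I was read after 0.08% Triton X-100, 1 h at 37 °C in the dark (ex 485/em 530 nm), chloroquine-well counts subtracted. IC50 came from dose–response curves.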

SMILES | Selectivity Index (SI) (A549 cells) | % Parasitemia (P. falciparum (Pf3D7) [1]; 12.5 μg mL^−1, 72 h) | % Suppression (P. falciparum (Pf3D7) [1]; 12.5 μg mL^−1, 72 h) | % Parasitemia (P. falciparum (Pf3D7) [1]; 100 μg mL^−1, 72 h) | percentage suppression of parasitemia (P. falciparum (Pf3D7) [1]) | % Suppression (P. falciparum (Pf3D7) [1]; 100 μg mL^−1, 72 h) | IC50 (P. falciparum (Pf3D7) [2]; Plasmodium falciparum, 72 h, read-out: IC50 µM Pf3D7) | selectivity index (SI) towards Pf3D7 (P. falciparum (Pf3D7) [2])
C/C(=N/NC(=O)c1cn(-c2ccccc2)nc1-c1ccc(F)cc1)c1c(O)cc(C)oc1=O [3a, (Z)-3-(4-fluorophenyl)-N′-(1-(4-hydroxy-6-methyl-2-oxo-2H-pyran-3-yl)ethylidene)-1-phenyl-1H-pyrazole-4-carbohydrazide] | 2.78 | 93.33% | 6.67% | 2.95% | 97% |  |  | 
C/C(=N/NC(=O)c1cn(-c2ccccc2)nc1-c1ccc(Cl)cc1)c1c(O)cc(C)oc1=O [3b, (Z)-3-(4-chlorophenyl)-N′-(1-(4-hydroxy-6-methyl-2-oxo-2H-pyran-3-yl)ethylidene)-1-phenyl-1H-pyrazole-4-carbohydrazide] | 3.25 | 68.38% | 31.62% | 62.57% |  | 37.43% |  | 
C/C(=N/NC(=O)c1cn(-c2ccccc2)nc1-c1ccc(Br)cc1)c1c(O)cc(C)oc1=O [3c, (Z)-3-(4-bromophenyl)-N′-(1-(4-hydroxy-6-methyl-2-oxo-2H-pyran-3-yl)ethylidene)-1-phenyl-1H-pyrazole-4-carbohydrazide] |  | 52.90% | 47.10% | 5.81% |  | 94.19% |  | 
C/C(=N/NC(=O)c1cn(-c2ccccc2)nc1-c1ccc(C)cc1)c1c(O)cc(C)oc1=O [3d, (Z)-3-(4-methylphenyl)-N′-(1-(4-hydroxy-6-methyl-2-oxo-2H-pyran-3-yl)ethylidene)-1-phenyl-1H-pyrazole-4-carbohydrazide] |  | 42.19% | 57.81% | 2.47% | 97% |  | 5.2 µg/mL (≈ 11.8 µM) | 18.38
C/C(=N/NC(=O)c1cn(-c2ccccc2)nc1-c1ccccc1)c1c(O)cc(C)oc1=O [3e, (Z)-N′-(1-(4-hydroxy-6-methyl-2-oxo-2H-pyran-3-yl)ethylidene)-1,3-diphenyl-1H-pyrazole-4-carbohydrazide] | 4.56 | 73.81% | 26.19% | 37.62% |  | 62.38% |  | 9.48
CCN(CC)CCCC(C)Nc1ccnc2cc(Cl)ccc12 (stereo not drawn) [CQ, Chloroquine, reference compound] |  | 0.95% | 99.05% | 0.95% |  | 99.05% |  | 
N.N.O=C([O-])C1(C(=O)[O-])CCC1.[Pt+2] [Carboplatin, reference compound] | 2.57 |  |  |  |  |  |  | 
N.N.[Cl][Pt][Cl] [Cisplatin, reference compound] | 1.35 |  |  |  |  |  |  | 
C[C@@H]1C[C@H]2[C@@H]3CCC4=CC(=O)C=C[C@]4(C)[C@@]3(F)[C@@H](O)C[C@]2(C)[C@@]1(O)C(=O)CO [Dexamethasone, reference compound] | 0.23 |  |  |  |  |  |  | 
